Key:
[1] = Tested for extracellular drug concentration required to kill 50 percent of V-79 cells after one hour incubation period; conditions: Chinese hamster, V79 cells; read-out: LD50
[2] = Tested for extracellular drug concentration required to kill 50 percent of V-79 cells after one hour incubation period and subsequent exposure red light; conditions: Chinese hamster, V79 cells; read-out: LD50
Mus musculus [3] = experiment: Mean tissue uptake in muscle determined in tumor-bearing mice after 12 hour by intravenous administration at 1 umol/kg; type: functional
How it was run: (§1)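 Male BALB/c AnN mice carrying intradermal EMT-6 tumours on the hind thighs (2×10^5 cells; used 6-8 days later at 4-8 mm diameter) received 1 μmol/kg iv via the tail vein in 10% Cremophor emulsion. Plasma from orbital-sinus blood and excised tissue were extracted with DMF overnight at 37 °C, then centrifuged. Dye was read by fluorescence (ex 766, em 780 nm) against per-tissue calibration curves. Mean with SE, n = 3.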

[4] = Tumor/muscle uptake ratio after 2 day; type: functional, Muscle tissue
How it was run: (§2)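 The ratio of tumour uptake (μg/g) to muscle uptake (μg/g), or to plasma concentration (μg/mL), was taken at each time point. Mice were EMT-6-bearing BALB/c (n = 3) given 1 μmol/kg iv in 10% Cremophor emulsion. Dye was measured by fluorescence (ex 766, em 780 nm) in DMF extracts and quantified against tissue-specific calibration curves.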

[5] = Tumor/plasma uptake ratio after 12 hr; type: functional
How it was run: as §2

[6] = Tumor/plasma uptake ratio after 6 hr; type: functional
How it was run: as §2

Mus musculus [7] = experiment: Mean tissue uptake in skin determined in tumor-bearing mice after 7 days by intravenous administration at 1 umol/kg; type: functional
How it was run: as §1

[8] = Tumor/muscle uptake ratio after 12 hr; type: functional, Muscle tissue
How it was run: as §2

Mus musculus [9] = experiment: Mean tissue uptake in skin determined in tumor-bearing mice after 3 hr by intravenous administration at 1 umol/kg; type: functional
How it was run: as §1

Mus musculus [10] = experiment: Mean tissue uptake in skin determined in tumor-bearing mice after 12 hr by intravenous administration at 1 umol/kg; type: functional
How it was run: as §1

[11] = Tumor/plasma uptake ratio after 1 day; type: functional
How it was run: as §2

[12] = Tumor/plasma uptake ratio after 3 hr; type: functional
How it was run: as §2

Mus musculus [13] = experiment: Mean tissue uptake in muscle determined in tumor-bearing mice after 3 days by intravenous administration at 1 umol/kg; type: functional
How it was run: as §1

Mus musculus [14] = experiment: Tested for plasma concentration in tumor-bearing mice after 1 hour by intravenous administration at 1 umol/kg; type: functional
How it was run: as §1

Mus musculus [15] = experiment: Mean tissue uptake in skin determined in tumor-bearing mice after 1 hr by intravenous administration at 1 umol/kg; type: functional
How it was run: as §1

Mus musculus [16] = experiment: Mean tissue uptake in muscle determined in tumor-bearing mice after 1 hour by intravenous administration at 1 umol/kg; type: functional
How it was run: as §1

[17] = Tumor/muscle uptake ratio after 6 hr; type: functional, Muscle tissue
How it was run: as §2

[18] = Tumor/muscle uptake ratio after 3 hr; type: functional, Muscle tissue
How it was run: as §2

Mus musculus [19] = experiment: Tested for plasma concentration in tumor-bearing mice after 2 day by intravenous administration at 1 umol/kg; type: functional
How it was run: as §1

[20] = Tumor/plasma uptake ratio after 3 days; type: functional
How it was run: as §2

Mus musculus [21] = experiment: Mean tissue uptake in muscle determined in tumor-bearing mice after 1 day by intravenous administration at 1 umol/kg; type: functional
How it was run: as §1

Mus musculus [22] = experiment: Mean tissue uptake in tumor determined in tumor-bearing mice after 2 day by intravenous administration at 1 umol/kg; type: functional
How it was run: as §1

Mus musculus [23] = experiment: Mean tissue uptake in skin determined in tumor-bearing mice after 3 days by intravenous administration at 1 umol/kg; type: functional
How it was run: as §1

[24] = Tumor/muscle uptake ratio after 7 days; type: functional, Muscle tissue
How it was run: as §2

Mus musculus [25] = experiment: Tested for plasma concentration in tumor-bearing mice after 12 hour by intravenous administration at 1 umol/kg; type: functional
How it was run: as §1

Mus musculus [26] = experiment: Mean tissue uptake in skin determined in tumor-bearing mice after 6 hr by intravenous administration at 1 umol/kg; type: functional
How it was run: as §1

[27] = Tumor/plasma uptake ratio after 2 day; type: functional
How it was run: as §2

Mus musculus [28] = experiment: Mean tissue uptake in tumor determined in tumor-bearing mice after 7 day by intravenous administration at 1 umol/kg; type: functional
How it was run: as §1

Mus musculus [29] = experiment: Tested for plasma concentration in tumor-bearing mice after 7 day by intravenous administration at 1 umol/kg; type: functional
How it was run: as §1

[30] = Tumor/muscle uptake ratio after 3 days; type: functional, Muscle tissue
How it was run: as §2

Mus musculus [31] = experiment: Mean tissue uptake in skin determined in tumor-bearing mice after 2 day by intravenous administration at 1 umol/kg; type: functional
How it was run: as §1

Mus musculus [32] = experiment: Mean tissue uptake in muscle determined in tumor-bearing mice after 6 hour by intravenous administration at 1 umol/kg; type: functional
How it was run: as §1

Mus musculus [33] = experiment: Mean tissue uptake in muscle determined in tumor-bearing mice after 3 hour by intravenous administration at 1 umol/kg; type: functional
How it was run: as §1

Mus musculus [34] = experiment: Tested for plasma concentration in tumor-bearing mice after 3 hour by intravenous administration at 1 umol/kg; type: functional
How it was run: as §1

Mus musculus [35] = experiment: Mean tissue uptake in muscle determined in tumor-bearing mice after 2 day by intravenous administration at 1 umol/kg; type: functional
How it was run: as §1

Mus musculus [36] = experiment: Mean tissue uptake in tumor determined in tumor-bearing mice after 3 hour by intravenous administration at 1 umol/kg; type: functional
How it was run: as §1

Mus musculus [37] = experiment: Mean tissue uptake in tumor determined in tumor-bearing mice after 12 hour by intravenous administration at 1 umol/kg; type: functional
How it was run: as §1

Mus musculus [38] = experiment: Tested for plasma concentration in tumor-bearing mice after 6 hour by intravenous administration at 1 umol/kg; type: functional
How it was run: as §1

Mus musculus [39] = experiment: Mean tissue uptake in tumor determined in tumor-bearing mice after 6 hour by intravenous administration at 1 umol/kg; type: functional
How it was run: as §1

Mus musculus [40] = experiment: Mean tissue uptake in tumor determined in tumor-bearing mice after 3 day by intravenous administration at 1 umol/kg; type: functional
How it was run: as §1

Mus musculus [41] = experiment: Tested for plasma concentration in tumor-bearing mice after 1 day by intravenous administration at 1 umol/kg; type: functional
How it was run: as §1

Mus musculus [42] = experiment: Mean tissue uptake in skin determined in tumor-bearing mice after 1 day by intravenous administration at 1 umol/kg; type: functional
How it was run: as §1

[43] = Tumor/muscle uptake ratio after 1 hr; type: functional, Muscle tissue
How it was run: as §2

[44] = Tumor/muscle uptake ratio after 1 day; type: functional, Muscle tissue
How it was run: as §2

Mus musculus [45] = experiment: Mean tissue uptake in muscle determined in tumor-bearing mice after 7 days by intravenous administration at 1 umol/kg; type: functional
How it was run: as §1

Mus musculus [46] = experiment: Mean tissue uptake in tumor determined in tumor-bearing mice after 1 day by intravenous administration at 1 umol/kg; type: functional
How it was run: as §1

[47] = Tumor/plasma uptake ratio after 1 hr; type: functional
How it was run: as §2

Mus musculus [48] = experiment: Mean tissue uptake in tumor determined in tumor-bearing mice after 1 hour by intravenous administration at 1 umol/kg; type: functional
How it was run: as §1

Mus musculus [49] = experiment: Tested for plasma concentration in tumor-bearing mice after 3 day by intravenous administration at 1 umol/kg; type: functional
How it was run: as §1

In the case of `CC(C)(C)[Si](C)(C)O[Si]1(O[Si](C)(C)C(C)(C)C)n2c3c4cc5ccccc5cc4c2/N=C2N=C(/N=c4/c5cc6ccccc6cc5/c(n41)=N/C1=NC(=N\3)/c3cc4ccccc4cc31)c1cc3ccccc3cc1\2`, the CC50 at 1 h [1] is reported as 36 µM and the CC50 at 1 h [2] is reported as 12 µM.
With `CCCCCC[Si](CCCCCC)(CCCCCC)O[Si]1(O[Si](CCCCCC)(CCCCCC)CCCCCC)n2c3c4cc5ccccc5cc4c2/N=C2N=C(/N=c4/c5cc6ccccc6cc5/c(n41)=N/C1=NC(=N\3)/c3cc4ccccc4cc31)c1cc3ccccc3cc1\2` the CC50 at 1 h [1] was 46 µM and the CC50 at 1 h [2] was 29 µM.
In the case of `CCCCCCCCCCCCCCCCCC[Si](C)(C)O[Si]1(O[Si](C)(C)CCCCCCCCCCCCCCCCCC)n2c3c4cc5ccccc5cc4c2/N=C2N=C(/N=c4/c5cc6ccccc6cc5/c(n41)=N/C1=NC(=N\3)/c3cc4ccccc4cc31)c1cc3ccccc3cc1\2`, the CC50 at 1 h [1] is reported as 4.2 µM and the CC50 at 1 h [2] is reported as 1.8 µM.
In the case of `CC(C)C(C)(C)[Si](C)(C)O[Si]1(O[Si](C)(C)C(C)(C)C(C)C)n2c3c4cc5ccccc5cc4c2/N=C2N=C(/N=c4/c5cc6ccccc6cc5/c(n41)=N/C1=NC(=N\3)/c3cc4ccccc4cc31)c1cc3ccccc3cc1\2`, the Tissue distribution (Mus musculus [3]) is reported as 0.09 µg/g, the Ratio [4] is reported as 9.1 and the Ratio [5] is reported as 0.16. It also gave a CC50 at 1 h [1] of 6.5 µM, a Ratio [6] of 0.07 and a Tissue distribution (Mus musculus [7]) of 0.35 µg/g. The Ratio [8] was 10, the Tissue distribution (Mus musculus [9]) was 0.51 µg/g and the Tissue distribution (Mus musculus [10]) was 0.56 µg/g. For the same compound, the Ratio [11] was 0.34, the Ratio [12] was 0.04 and the Tissue distribution (Mus musculus [13]) was 0.13 µg/g. It also gave a Blood clearance (Mus musculus [14]) of 12.94 µg/mL, a Tissue distribution (Mus musculus [15]) of 0.13 µg/g and a CC50 at 1 h [2] of 5.5 µM. It also gave a Tissue distribution (Mus musculus [16]) of 0.12 µg/g, a Ratio [17] of 0.7 and a Ratio [18] of 1.4. For the same compound, the Blood clearance (Mus musculus [19]) was 0.21 µg/mL, the Ratio [20] was 38 and the Tissue distribution (Mus musculus [21]) was 0.11 µg/g. It also gave a Tissue distribution (Mus musculus [22]) of 0.73 µg/g, a Tissue distribution (Mus musculus [23]) of 0.44 µg/g and a Ratio [24] of 6.4. It also gave a Blood clearance (Mus musculus [25]) of 5.51 µg/mL, a Tissue distribution (Mus musculus [26]) of 0.36 µg/g and a Ratio [27] of 3.5. The Tissue distribution (Mus musculus [28]) was 0.51 µg/g, the Blood clearance (Mus musculus [29]) was 0 µg/mL and the Ratio [30] was 5.9. It also gave a Tissue distribution (Mus musculus [31]) of 0.43 µg/g, a Tissue distribution (Mus musculus [32]) of 0.98 µg/g and a Tissue distribution (Mus musculus [33]) of 0.32 µg/g. For the same compound, the Blood clearance (Mus musculus [34]) was 11.28 µg/mL, the Tissue distribution (Mus musculus [35]) was 0.08 µg/g and the Tissue distribution (Mus musculus [36]) was 0.46 µg/g. It also gave a Tissue distribution (Mus musculus [37]) of 0.9 µg/g, a Blood clearance (Mus musculus [38]) of 9.12 µg/mL and a Tissue distribution (Mus musculus [39]) of 0.65 µg/g. The Tissue distribution (Mus musculus [40]) was 0.77 µg/g, the Blood clearance (Mus musculus [41]) was 2.06 µg/mL and the Tissue distribution (Mus musculus [42]) was 0.46 µg/g. It also gave a Ratio [43] of 3.6, a Ratio [44] of 6.4 and a Tissue distribution (Mus musculus [45]) of 0.08 µg/g. For the same compound, the Tissue distribution (Mus musculus [46]) was 0.71 µg/g, the Ratio [47] was 0.03 and the Tissue distribution (Mus musculus [48]) was 0.43 µg/g. It also gave a Blood clearance (Mus musculus [49]) of 0.02 µg/mL.
